Tests used:
[1] = test system: A549; assay: Antiproliferative activity against human A549 cells after 48 hrs by MTT assay; assay type: functional, cell-based; conditions: A549, 48 h
Method in brief: (§1)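 Cells grown to log phase in RPMI 1640 with 10% FBS, seeded at 2×10^4 cells/mL and allowed 24 h at 37 °C, 5% CO₂ before treatment. Compounds at pre-set concentrations, colchicine and CA-4 as references, exposed 48 h. MTT added (2.5 mg/mL in PBS) for 4 h, then SDS/isobutyl alcohol/HCl extraction overnight; OD at 570 nm. Triplicate wells per concentration; values averaged from at least three separate runs.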

[2] = test system: MCF7; assay: Antiproliferative activity against human MCF7 cells after 48 hrs by MTT assay; assay type: functional, cell-based; conditions: MCF7, 48 h; method in brief: as §1
[3] = Antiproliferative activity against mouse B16F10 cells after 48 hrs by MTT assay; assay type: functional, cell-based; conditions: B16-F10, 48 h; method in brief: as §1
[4] = target: Tubulin (Bos taurus, UniProt Q6B856+Q862L2+Q862F3); assay: Inhibition of bovine brain tubulin polymerization incubated for 20 mins by spectrophotometry
[5] = test system: MCF7; assay: Induction of cell cycle arrest in human MCF7 cells assessed as accumulation at G2/M phase at 1 ug/ml after 24 hrs by flow cytometry (reference value: 25.67%); assay type: functional
Method in brief: (§2)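 MCF-7 cells exposed 24 h to the compound at 1 and 2 μg/mL. Phase distribution (G0/G1, S, G2/M) was measured by flow cytometry and reported as percentage of cells in each phase.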

[6] = test system: MCF7; assay: Induction of cell cycle arrest in human MCF7 cells assessed as accumulation at G0/G1 phase at 1 ug/ml after 24 hrs by flow cytometry (reference value: 59.75%); assay type: functional; method in brief: as §2
[7] = test system: MCF7; assay: Induction of cell cycle arrest in human MCF7 cells assessed as accumulation at S phase at 2 ug/ml after 24 hrs by flow cytometry (reference value: 14.58%); assay type: functional; method in brief: as §2
[8] = test system: MCF7; assay: Induction of cell cycle arrest in human MCF7 cells assessed as accumulation at G2/M phase after 24 hrs by flow cytometry; assay type: functional, cell-based; method in brief: as §2
[9] = test system: MCF7; assay: Induction of cell cycle arrest in human MCF7 cells assessed as accumulation at G0/G1 phase at 2 ug/ml after 24 hrs by flow cytometry (reference value: 59.75%); assay type: functional; method in brief: as §2
[10] = test system: MCF7; assay: Induction of cell cycle arrest in human MCF7 cells assessed as accumulation at G2/M phase at 2 ug/ml after 24 hrs by flow cytometry (reference value: 25.67%); assay type: functional; method in brief: as §2
[11] = test system: MCF7; assay: Induction of cell cycle arrest in human MCF7 cells assessed as accumulation at S phase at 1 ug/ml after 24 hrs by flow cytometry (reference value: 14.58%); assay type: functional; method in brief: as §2
[12] = test system: MCF7; assay: Induction of cell cycle arrest in human MCF7 cells assessed as accumulation at G0/G1 phase after 24 hrs by flow cytometry (reference value: 59.75%); assay type: functional; method in brief: as §2
[13] = test system: MCF7; assay: Induction of cell cycle arrest in human MCF7 cells assessed as accumulation at G2/M phase after 24 hrs by flow cytometry (reference value: 25.67%); assay type: functional; method in brief: as §2
[14] = test system: MCF7; assay: Induction of cell cycle arrest in human MCF7 cells assessed as accumulation at S phase after 24 hrs by flow cytometry (reference value: 14.58%); assay type: functional; method in brief: as §2

| Structure (SMILES) | IC50 [1] | IC50 [2] | IC50 [3] | IC50 [4] | pIC50 [4] | further results |
| --- | --- | --- | --- | --- | --- | --- |
| O=C(/C=C/c1ccc(F)cc1)Nc1cc(-c2ccccc2)[nH]n1 | 1220 nM | 840 nM | 1250 nM | 1850 nM | 5.733 | – |
| O=C(/C=C/c1ccccc1)Nc1cc(-c2ccccc2)[nH]n1 | 1580 nM | 1360 nM | 1560 nM | 2840 nM | 5.547 | – |
| Cc1ccc(/C=C/C(=O)Nc2cc(-c3ccc(C)cc3)[nH]n2)cc1 | 1880 nM | 1720 nM | 1750 nM | 3360 nM | 5.474 | – |
| Cc1ccc(-c2cc(NC(=O)/C=C/c3ccccc3)n[nH]2)cc1 | 1670 nM | 1630 nM | 1680 nM | 3120 nM | 5.506 | – |
| O=C(/C=C/c1ccc(Cl)cc1)Nc1cc(-c2ccc(Br)cc2)[nH]n1 | 1210 nM | 770 nM | 1080 nM | 1950 nM | 5.71 | – |
| O=C(/C=C/c1ccc(Br)cc1)Nc1cc(-c2ccc(Br)cc2)[nH]n1 | 1360 nM | 920 nM | 1280 nM | 2140 nM | 5.67 | – |
| O=C(/C=C/c1ccc(Cl)cc1)Nc1cc(-c2ccccc2)[nH]n1 | 1390 nM | 970 nM | 1270 nM | 2060 nM | 5.686 | – |
| Cc1ccc(-c2cc(NC(=O)/C=C/c3ccc([N+](=O)[O-])cc3)n[nH]2)cc1 | 1130 nM | 840 nM | 1320 nM | 1620 nM | 5.79 | – |
| COc1ccc(/C=C/C(=O)Nc2cc(-c3ccc(C)cc3)[nH]n2)cc1 | 1190 nM | 860 nM | 1370 nM | 1760 nM | 5.754 | – |
| O=C(/C=C/c1ccccc1)Nc1cc(-c2ccc(Br)cc2)[nH]n1 | 1440 nM | 1120 nM | 1270 nM | 2550 nM | 5.593 | – |
| O=C(/C=C\c1ccc(F)cc1)Nc1cc(-c2ccc(Br)cc2)[nH]n1 | 930 nM | 640 nM | 850 nM | 1780 nM | 5.75 | – |
| Cc1ccc(/C=C/C(=O)Nc2cc(-c3ccccc3)[nH]n2)cc1 | 1770 nM | 1780 nM | 1680 nM | 3020 nM | 5.52 | – |
| Cc1ccc(/C=C/C(=O)Nc2cc(-c3ccc(Br)cc3)[nH]n2)cc1 | 1620 nM | 1170 nM | 1480 nM | 2760 nM | 5.56 | – |
| O=C(/C=C/c1ccc(Br)cc1)Nc1cc(-c2ccccc2)[nH]n1 | 1460 nM | 1240 nM | 1380 nM | 2360 nM | 5.627 | – |
| O=C(/C=C/c1ccc([N+](=O)[O-])cc1)Nc1cc(-c2ccccc2)[nH]n1 | 970 nM | 630 nM | 720 nM | 1560 nM | 5.807 | – |
| O=C(/C=C/c1ccc(C(F)(F)F)cc1)Nc1cc(-c2ccc(Br)cc2)[nH]n1 | 620 nM | 350 nM | 570 nM | 1020 nM | 5.991 | Activity [5]: 45.55%; Activity [6]: 35.99%; Activity [7]: 16.28%; Activity [8]: Dose-dependent effect; Activity [9]: 6.77%; Activity [10]: 76.95%; Activity [11]: 18.46% |
| O=C(/C=C\c1ccc(C(F)(F)F)cc1)Nc1cc(-c2ccccc2)[nH]n1 | 880 nM | 540 nM | 640 nM | 1340 nM | 5.873 | – |
| COc1ccc(/C=C\C(=O)Nc2cc(-c3ccccc3)[nH]n2)cc1 | 1060 nM | 720 nM | 950 nM | 1640 nM | 5.785 | – |
| COc1ccc(/C=C\c2cc(OC)c(OC)c(OC)c2)cc1O [COMBRETASTATIN A4] | 460 nM | 210 nM | 420 nM | – | – | – |
| Cc1ccc(-c2cc(NC(=O)/C=C/c3ccc(C(F)(F)F)cc3)n[nH]2)cc1 | 1020 nM | 720 nM | 1210 nM | 1530 nM | 5.815 | – |
| Cc1ccc(-c2cc(NC(=O)/C=C/c3ccc(Cl)cc3)n[nH]2)cc1 | 1490 nM | 1190 nM | 1520 nM | 2150 nM | 5.668 | – |
| COc1ccc(/C=C/C(=O)Nc2cc(-c3ccc(Br)cc3)[nH]n2)cc1 | 820 nM | 590 nM | 770 nM | 1350 nM | 5.87 | – |
| O=C(/C=C/c1ccc([N+](=O)[O-])cc1)Nc1cc(-c2ccc(Br)cc2)[nH]n1 | 740 nM | 560 nM | 630 nM | 1240 nM | 5.907 | – |
| COc1cc2c(c(OC)c1OC)-c1ccc(OC)c(=O)cc1[C@@H](NC(C)=O)CC2 [COLCHICINE] | 580 nM | 390 nM | 480 nM | – | – | Activity [12]: 6.94%; Activity [13]: 80.62%; Activity [14]: 12.44% |
| Cc1ccc(-c2cc(NC(=O)/C=C/c3ccc(F)cc3)n[nH]2)cc1 | 1250 nM | 950 nM | 1430 nM | 1920 nM | 5.717 | – |
| Cc1ccc(-c2cc(NC(=O)/C=C/c3ccc(Br)cc3)n[nH]2)cc1 | 1590 nM | 1370 nM | 1570 nM | 2550 nM | 5.593 | – |

Source: ChEMBL document CHEMBL3407470, “Synthesis, biological evaluation and 3D-QSAR studies of novel 5-phenyl-1H-pyrazol cinnamamide derivatives as novel antitubulin agents” (Eur J Med Chem, 2015)
